In ChEMBL document CHEMBL1156261, “Evaluation of substituted N,N'-diarylsulfonamides as activators of the tumor cell specific M2 isoform of pyruvate kinase” (J Med Chem, 2010):
In brackets after ≈: the same amount, converted by molar mass. Activity calls are given as the source filed them.

Columns and labels:
Pyruvate kinase PKM [1] = biological target: T1, Pyruvate kinase PKM (Homo sapiens, UniProt P14618); test: Activation of PKM2 assessed as ATP product formation by luminescent pyruvate kinase-luciferase coupled assay
In short: (§1)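 Recombinant human PKM2 (0.1 nM final) in 50 mM imidazole pH 7.2, 50 mM KCl, 7 mM MgCl2, 0.01% Tween 20, 0.05% BSA; 0.1 mM ADP, 0.5 mM PEP; 1 h at r.t., then Kinase-Glo luciferase read of ATP formed. Activation % = (c−n)/(n−i)×100 against DMSO and no-enzyme controls; 100% ≈ 2-fold over basal signal. Max response taken at 57 μM; three separate experiments.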
Target sequence in this assay (P14618 whole entry): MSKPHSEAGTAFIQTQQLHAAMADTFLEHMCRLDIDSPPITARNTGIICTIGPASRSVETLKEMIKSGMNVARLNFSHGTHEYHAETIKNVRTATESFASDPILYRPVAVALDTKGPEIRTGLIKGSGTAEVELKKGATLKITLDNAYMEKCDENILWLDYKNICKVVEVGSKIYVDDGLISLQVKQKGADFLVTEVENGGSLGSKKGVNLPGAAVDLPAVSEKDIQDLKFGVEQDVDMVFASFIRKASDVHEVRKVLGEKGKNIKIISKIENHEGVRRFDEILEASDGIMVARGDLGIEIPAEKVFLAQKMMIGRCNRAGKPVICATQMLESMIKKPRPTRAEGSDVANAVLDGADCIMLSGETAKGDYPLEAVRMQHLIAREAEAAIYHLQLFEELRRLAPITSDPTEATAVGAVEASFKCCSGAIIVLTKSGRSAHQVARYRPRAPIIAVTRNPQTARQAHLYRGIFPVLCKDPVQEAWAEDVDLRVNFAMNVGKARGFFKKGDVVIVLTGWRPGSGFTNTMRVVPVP

[2] = biological target: Pyruvate kinase PKLR (Homo sapiens) (UniProt P30613); test: Activation of PKR assessed as ATP product formation by luminescent pyruvate kinase-luciferase coupled assay relative to control; design: concentration or dose not given beside the values
In short: (§2)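 Luciferase-coupled ATP production assay run as for PKM2: imidazole pH 7.2 buffer with KCl, MgCl2, Tween 20 and BSA, 0.1 mM ADP, 0.5 mM PEP, 1 h at r.t., Kinase-Glo luminescence. Enzyme final concentrations were PKM1 1 nM, PKL 0.1 nM, PKR 0.1 nM. % activation normalized to DMSO (neutral) and no-enzyme controls.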

Pyruvate kinase PKM [3] = biological target: T1, Pyruvate kinase PKM; test: Activation of PKM2 assessed as ATP product formation at 57 uM by luminescent pyruvate kinase-luciferase coupled assay relative to fructose-1,6-bis-phosphate; in short: as §1
Target sequence in this assay (P14618 2-531 limits assumed): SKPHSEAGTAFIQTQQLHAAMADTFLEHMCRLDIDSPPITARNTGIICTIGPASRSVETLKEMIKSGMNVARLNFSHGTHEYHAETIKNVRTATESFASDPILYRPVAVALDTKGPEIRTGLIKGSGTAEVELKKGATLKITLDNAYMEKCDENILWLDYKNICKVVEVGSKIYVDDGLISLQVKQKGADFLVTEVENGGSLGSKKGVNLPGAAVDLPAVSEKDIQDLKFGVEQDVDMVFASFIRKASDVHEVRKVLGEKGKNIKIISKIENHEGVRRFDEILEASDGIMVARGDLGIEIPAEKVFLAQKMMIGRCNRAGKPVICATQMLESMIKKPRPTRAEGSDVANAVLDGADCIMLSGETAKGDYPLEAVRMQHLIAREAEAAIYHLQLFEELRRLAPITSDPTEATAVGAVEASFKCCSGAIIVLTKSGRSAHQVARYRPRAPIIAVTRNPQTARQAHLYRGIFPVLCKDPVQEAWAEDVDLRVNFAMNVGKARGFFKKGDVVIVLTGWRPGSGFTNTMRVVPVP

Pyruvate kinase PKM [4] = biological target: T1, Pyruvate kinase PKM; test: Activation of PKM1 assessed as pyruvate formation by fluorescent pyruvate kinase-lactate dehydrogenase coupled assay
Target sequence in this assay (P14618 2-531 limits assumed): as above

Pyruvate kinase PKM [5] = biological target: T1, Pyruvate kinase PKM; test: Activation of PKM1 assessed as ATP product formation by luminescent pyruvate kinase-luciferase coupled assay; in short: as §2
Target sequence in this assay (P14618 2-531 limits assumed): as above

[6] = biological target: Pyruvate kinase PKLR (Homo sapiens) (UniProt P30613); test: Activation of PKL assessed as pyruvate formation by fluorescent pyruvate kinase-lactate dehydrogenase coupled assay relative to control; design: concentration or dose not given beside the values
[7] = biological target: Pyruvate kinase PKLR (Homo sapiens) (UniProt P30613); test: Activation of PKR assessed as pyruvate formation by fluorescent pyruvate kinase-lactate dehydrogenase coupled assay relative to control; design: concentration or dose not given beside the values
[8] = biological target: Pyruvate kinase PKLR (Homo sapiens) (UniProt P30613); test: Activation of PKL assessed as ATP product formation by luminescent pyruvate kinase-luciferase coupled assay relative to control; design: concentration or dose not given beside the values; in short: as §2
Pyruvate kinase PKM [9] = biological target: T1, Pyruvate kinase PKM; test: Activation of PKM2 assessed as effect on Km for ADP relative to untreated control
In short: (§3)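 Steady-state kinetics were measured by the PK–LDH coupled assay at about 22 °C with 10 nM PKM2, 200 mM KCl and 15 mM MgCl2. One substrate (PEP or ADP) was varied with the other held at 4.0 mM, with or without activator. Fluorescence was converted to pmol NADH by a standard curve; initial rates (pmol/min) were fit for KM.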
Target sequence in this assay (P14618 2-531 limits assumed): as above

Pyruvate kinase PKM [10] = biological target: T1, Pyruvate kinase PKM; test: Activation of PKM2 assessed as pyruvate formation by fluorescent pyruvate kinase-lactate dehydrogenase coupled assay
In short: (§4)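 Kinetic PK–LDH coupled read: 10 nM hPK-M2 with 1 μM LDH in 50 mM Tris-Cl pH 8.0, 200 mM KCl, 15 mM MgCl2, 0.1 mM PEP, 4.0 mM ADP, 0.2 mM NADH. NADH fluorescence decrease was read at 30 s intervals over 3–6 min.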
Target sequence in this assay (P14618 whole entry): as the sequence (P14618 whole entry) above

Pyruvate kinase PKM [11] = biological target: T1, Pyruvate kinase PKM; test: Activation of PKM2 assessed as reduction of Km for phosphoenolpyruvate relative to untreated control; in short: as §3
Target sequence in this assay (P14618 2-531 limits assumed): as the sequence (P14618 2-531 limits assumed) above

Pyruvate kinase PKM [12] = biological target: T1, Pyruvate kinase PKM; test: Activation of PKM2 in presence of excess of phosphoenolpyruvate level
Target sequence in this assay (P14618 2-531 limits assumed): as above

Pyruvate kinase PKM [13] = biological target: T1, Pyruvate kinase PKM; test: Activation of PKM2 assessed as pyruvate formation by fluorescent pyruvate kinase-lactate dehydrogenase coupled assay relative to fructose-1,6-bis-phosphate; in short: as §4
[14] = Kinetic solubility by quantitative nitrogen detection assay; assay type: physicochemical
In short: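 Kinetic solubility was determined by quantitative nitrogen detection in three separate experiments.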

Pyruvate kinase PKLR (Homo sapiens), sequence (P30613 whole entry, looked up): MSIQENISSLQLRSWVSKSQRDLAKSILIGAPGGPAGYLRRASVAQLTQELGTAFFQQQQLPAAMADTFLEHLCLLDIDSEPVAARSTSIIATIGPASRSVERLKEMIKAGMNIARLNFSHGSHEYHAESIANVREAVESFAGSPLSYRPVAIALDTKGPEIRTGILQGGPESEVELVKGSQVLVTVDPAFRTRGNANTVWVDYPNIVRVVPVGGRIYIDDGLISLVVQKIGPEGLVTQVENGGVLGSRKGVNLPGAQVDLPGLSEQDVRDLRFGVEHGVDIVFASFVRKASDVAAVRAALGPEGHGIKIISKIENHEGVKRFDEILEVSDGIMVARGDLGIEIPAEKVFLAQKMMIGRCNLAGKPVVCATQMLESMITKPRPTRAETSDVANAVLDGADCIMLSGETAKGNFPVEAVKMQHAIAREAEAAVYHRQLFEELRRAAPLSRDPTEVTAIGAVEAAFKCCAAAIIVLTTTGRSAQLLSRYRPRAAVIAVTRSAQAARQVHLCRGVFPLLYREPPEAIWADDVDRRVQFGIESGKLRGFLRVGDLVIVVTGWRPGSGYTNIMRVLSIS

| SMILES | AC50 (Pyruvate kinase PKM [1]; read-out: AC50) [µM] | Activity [2] [%] | Activity (Pyruvate kinase PKM [3]) | Activity (Pyruvate kinase PKM [4]) | Activity (Pyruvate kinase PKM [5]) | Activity [6] [%] | Activity [7] [%] | Activity [8] [%] | Activity (Pyruvate kinase PKM [9]) | AC50 (Pyruvate kinase PKM [10]) [µM] | fold change (FC) (Pyruvate kinase PKM [11]) | Activity (Pyruvate kinase PKM [12]) | Activity (Pyruvate kinase PKM [13]) [%] | AC50 (Pyruvate kinase PKM [1]) | solubility kinetic [14] [µM] |
| --- | --- | --- | --- | --- | --- | --- | --- | --- | --- | --- | --- | --- | --- | --- | --- |
| O=S(=O)(NCC1CN(S(=O)(=O)c2ccc3c(c2)OCCO3)C1)c1c(F)cccc1F | 4.47 | < 30 | 93.3% | inactive | inactive | < 30 | < 30 | < 30 | – | – | – | – | – | – | – |
| O=S(=O)(NCC1CN(S(=O)(=O)c2c(F)cccc2F)C1)c1ccc2c(c1)OCCO2 | 3.05 | < 30 | 108% | inactive | inactive | < 30 | < 30 | < 30 | – | – | – | – | – | – | – |
| C[C@H]1CN(S(=O)(=O)c2ccc3c(c2)OCCO3)CCN1S(=O)(=O)c1c(F)cccc1F | 9.18 | < 30 | 108% | inactive | inactive | < 30 | < 30 | < 30 | – | – | – | – | – | – | – |
| O=S(=O)(NC1CCN(S(=O)(=O)c2c(F)cccc2F)C1)c1ccc2c(c1)OCCO2 (stereo not drawn) | > 10 | < 30 | 83.7% | inactive | inactive | < 30 | < 30 | < 30 | – | – | – | – | – | – | – |
| COc1ccc(S(=O)(=O)N2CCN(S(=O)(=O)c3ccc4c(c3)OCCO4)CC2)cc1 | – | < 30 | 92.2% | inactive | inactive | < 30 | < 30 | < 30 | inactive | 0.75 | 10 | inactive | 150 | – | – |
| O=S(=O)(NCCNS(=O)(=O)c1c(F)cccc1F)c1ccc2c(c1)OCCO2 | > 15 | < 30 | 60.3% | inactive | inactive | < 30 | < 30 | < 30 | – | – | – | – | – | – | – |
| O=C(c1ccc2c(c1)OCCO2)N1CCN(S(=O)(=O)c2c(F)cccc2F)CC1 | – | < 30 | inactive | inactive | inactive | < 30 | < 30 | < 30 | – | – | – | – | – | Not Active | – |
| O=P(O)(O)OC[C@H]1O[C@@](O)(COP(=O)(O)O)[C@@H](O)[C@@H]1O | – | – | – | – | – | – | – | – | – | – | – | inactive | – | – | – |
| O=S(=O)(N[C@H]1CC[C@@H](NS(=O)(=O)c2c(F)cccc2F)CC1)c1ccc2c(c1)OCCO2 | > 35 | < 30 | 60.7% | inactive | inactive | < 30 | < 30 | < 30 | – | – | – | – | – | – | – |
| Nc1cccc(S(=O)(=O)N2CCCN(S(=O)(=O)c3ccc4c(c3)OCCO4)CC2)c1 | – | < 30 | 81.7% | inactive | inactive | < 30 | < 30 | < 30 | – | – | – | – | – | – | 51.2 (≈ 23.2 µg/mL) |
| COc1cc(F)c(S(=O)(=O)N2CCN(S(=O)(=O)c3cccc(N)c3)CC2)c(F)c1 | 0.026 | < 30 | 90.5% | inactive | inactive | < 30 | < 30 | < 30 | – | – | – | – | – | – | < 0.7 |
| O=S(=O)(NC1CCN(S(=O)(=O)c2c(F)cccc2F)CC1)c1ccc2c(c1)OCCO2 | 9 | < 30 | – | inactive | inactive | < 30 | < 30 | < 30 | – | – | – | – | – | – | – |
| O=S(=O)(NC1CCN(S(=O)(=O)c2ccc3c(c2)OCCO3)CC1)c1c(F)cccc1F | 3.69 | < 30 | 101% | inactive | inactive | < 30 | < 30 | < 30 | – | – | – | – | – | – | – |
| O=S(=O)(NC1CCN(S(=O)(=O)c2ccc3c(c2)OCCO3)C1)c1c(F)cccc1F (stereo not drawn) | > 15 | < 30 | 82.4% | inactive | inactive | < 30 | < 30 | < 30 | – | – | – | – | – | – | – |
| Nc1cccc(S(=O)(=O)N2CCN(S(=O)(=O)c3c(F)cccc3F)CC2)c1 | 0.099 | < 30 | 84.4% | inactive | inactive | < 30 | < 30 | < 30 | – | – | – | – | – | – | 5.7 (≈ 2.38 µg/mL) |
| C[C@@H]1CN(S(=O)(=O)c2ccc3c(c2)OCCO3)CCN1S(=O)(=O)c1c(F)cccc1F | 2.93 | < 30 | 108% | inactive | inactive | < 30 | < 30 | < 30 | – | – | – | – | – | – | – |
| O=S(=O)(c1ccc2c(c1)OCCO2)N1CCN(S(=O)(=O)c2cccc[n+]2[O-])CC1 | > 10 | < 30 | 81.5% | inactive | inactive | < 30 | < 30 | < 30 | – | – | – | – | – | – | – |
| O=S(=O)(c1ccc2c(c1)OCCO2)N1CCCN(S(=O)(=O)c2c(F)cccc2F)CC1 | – | < 30 | 120% | inactive | inactive | < 30 | < 30 | < 30 | – | – | – | – | – | – | 5.6 (≈ 2.66 µg/mL) |
| Nc1cccc(S(=O)(=O)N2CCN(S(=O)(=O)c3ccc4c(c3)OCCO4)CC2)c1 | 0.043 | < 30 | 83.7% | inactive | inactive | < 30 | < 30 | < 30 | – | – | – | – | – | – | 7.3 (≈ 3.21 µg/mL) |
| O=S(=O)(c1ccc2c(c1)OCCO2)N1CCN(S(=O)(=O)c2c(F)cccc2F)CC1 | – | < 30 | 94.4% | inactive | inactive | < 30 | < 30 | < 30 | – | – | – | – | – | – | < 1.1 |
| COc1cc(F)c(S(=O)(=O)N2CCCN(S(=O)(=O)c3cccc(N)c3)CC2)c(F)c1 | 0.223 | < 30 | 92.5% | inactive | inactive | < 30 | < 30 | < 30 | – | – | – | – | – | – | 26.3 (≈ 12.1 µg/mL) |
| O=S(=O)(NCCCCCNS(=O)(=O)c1c(F)cccc1F)c1ccc2c(c1)OCCO2 | – | < 30 | 114% | inactive | inactive | < 30 | < 30 | < 30 | – | – | – | – | – | – | – |
| O=C(c1c(F)cccc1F)N1CCN(S(=O)(=O)c2ccc3c(c2)OCCO3)CC1 | – | < 30 | inactive | inactive | inactive | < 30 | < 30 | < 30 | – | – | – | – | – | Not Active | – |
